Screening data from PubChem BioAssay.
NR2E3 ag-1 = agonists of human nuclear receptor NR2E3 | 0.12% of 320,000 active | inhibition of corepressor binding, % at 4.78 µM | GST-NR2E3/biotin-RetCOR TR-FRET, 1536-well;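 active = percent inhibition above the cutoff of mean plus 3 SD of all tested compounds, set per screening campaign, cut at about 20% in these data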;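 note: 0% = DMSO wells and 100% = biotin wells as full block of FRET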
Target sequence (Q9Y5X4 whole entry, looked up): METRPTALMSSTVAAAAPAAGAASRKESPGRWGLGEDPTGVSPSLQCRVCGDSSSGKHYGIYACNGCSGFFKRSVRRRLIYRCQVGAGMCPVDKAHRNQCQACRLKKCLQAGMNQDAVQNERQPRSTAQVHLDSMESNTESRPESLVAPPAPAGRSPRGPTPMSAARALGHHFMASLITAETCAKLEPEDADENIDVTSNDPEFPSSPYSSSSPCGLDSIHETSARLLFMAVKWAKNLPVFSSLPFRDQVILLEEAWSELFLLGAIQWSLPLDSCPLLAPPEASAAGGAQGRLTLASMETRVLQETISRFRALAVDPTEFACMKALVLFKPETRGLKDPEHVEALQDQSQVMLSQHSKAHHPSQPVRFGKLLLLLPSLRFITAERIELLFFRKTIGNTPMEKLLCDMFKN
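System: GST-NR2E3 and biotin-RetCOR proteins; probe or stimulus: 7 nM biotin-RetCOR; doses: compound at 4.8 µM, single dose; schedule: Compound–protein incubation for 5 h at 4 °C; detection: time-resolved FRET; read-out: percent inhibition; controls: biotin wells as high control, 0.6% DMSO wells as low control; format: 1536-well plates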
NR2E3 ag-2 = activates human NR2E3 receptor; Q9Y5X4; CHO-S Gal4-NCOR/VP16-NR2E3 two-hybrid, luciferase; 0.35% of 360,000 active; inhibition of corepressor binding, % at 3.98 µM;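 active = inhibition above the mean of all tested compounds plus 3 SD, cut at about 70% in these data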;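 note: 0% = DMSO with NR2E3 transfected cells and 100% = cells lacking NR2E3 construct; higher means lower luciferase signal from less NR2E3 corepressor binding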
DAGLB inhibitor = diacylglycerol lipase beta (human) inhibition; inhibition, % at 5.17 µM; 0.059% of 340,000 active; HEK293T DAGLB membrane lysate, EnzChek fluorogenic substrate; Q8NCG7; in the data active = inhibition above about 34%;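 note: 0% = enzyme with vehicle and 100% = wells lacking enzyme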
core dimer inh = blocks dimerization of HCV core protein. TR-FRET GST/Flag-core106 dimerization, 1536-well. inhibition, % at 5 µM. 0.33% of 300,000 active;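 active = inhibition above the mean of all tested compounds plus 3 SD, set per screening campaign, cut at about 45% in these data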
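Material: Tagged HCV core106 pair (GST and Flag) | Amount: GST-core106 13.5 nM, Flag-core106 17 nM | Medium: KF-containing HEPES buffer, pH 7.45, DTT, CHAPS, BSA | Reagent: Eu donor and XL665 acceptor anti-tag antibodies | Schedule: 4 h at 22.5 °C | Technique: Time-resolved FRET, ex 340 nm, em 617 and 671 nm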
Vif inh = inhibitors of HIV Vif. HEK293T cells, Vif self-association by quenched fluorescence, imaging, 24 h. inhibition, % at 7.49 µM. 0.35% of 340,000 active. AID 602346; in the data active = inhibition above about 50%, passing the limit was not always enough
MT1-MMP act inh = inhibitors of human MT1-MMP activation | P50281 | HT1080 RFP-PRO-GFP cells, GFP/RFP ratio fluorescence, overnight; percent of plate control window, DMSO zero | GFP/RFP ratio change, % at 20 µM | 0.061% of 360,000 active;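 active = GFP/RFP ratio change of at least 30% with cell ATP level not reduced by more than half and red fluorescence within 50% of control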
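Test system: HT1080 cells expressing an RFP-PRO-GFP fluorescent reporter construct / Compound dosing: single-point 20 µM compound, 1% DMSO / Schedule: cells overnight before dosing, compound overnight, 37 °C, 5% CO2 / Evaluation: GFP/RFP fluorescence ratio / Control set: DMSO and RFP-L50D-GFP cell wells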
NR2E3 agonist cf = NR2E3 (human) agonism, confirmation. shares compounds with NR2E3 ag-1. cell-free NR2E3 corepressor release, TR-FRET, 5 h. activation (reported as inhibition), % at 3.98 µM. 39% of 360 active; in the data active = activation above about 20%
PPARg-NCOR2 ctr = releases PPARgamma from NCOR2 in NR2E3 counter-screen. shares compounds with NR2E3 ag-1. TR-FRET PPARg-NCOR2 coregulator interaction, biochemical. inhibition, % at 3.98 µM. 45% of 360 active. AID 504787; in the data active = inhibition above about 20%;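 note: 0% = DMSO vehicle and 100% = wells without protein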
* marks the source's active call; other numbers are inactive results; u = inconclusive; x = no result given. Shown are actives, neighbours in structure and some others; about 1.1% of the full set was active somewhere.

SMILES | NR2E3 ag-1 | NR2E3 ag-2 | DAGLB inhibitor | core dimer inh | Vif inh | MT1-MMP act inh | NR2E3 agonist cf | PPARg-NCOR2 ctr
Cc1ccc(C(=O)C2=C(O)C(=O)N(Cc3cccnc3)C2c2ccc(Cl)c(Cl)c2)o1 (stereo unspecified) | 32* | -4 | 2 | -2 | -2 | 0 | 23* | 20*
Cc1ccc(C2C(C(N)=S)=C(N)OC3=C2C(=O)CC(C)(C)C3)cc1 (stereo unspecified) | 26* | -1 | 2 | -5 | -3 | 0 | -1 | 65*
COc1ccc(CCNC(=O)/C=C\c2ccccc2)cc1OC | -1 | 1 | 0 | -4 | -2 | -2 | x | x
COc1ccc(C)cc1NC(=O)c1cccc(-c2ccc(OC(C)=O)cc2)c1 | -3 | -10 | -8 | 4 | -2 | -4 | x | x
O=C(COc1ccc(F)c(Cl)c1)c1ccc[nH]1 | 0 | -58 | -1 | 11 | -6 | -1 | x | x
N#Cc1c(-c2ccncc2)c2c([nH]c1=S)CCCC2 | 3 | -6 | -3 | 0 | -3 | 6 | x | x
O=C(Nc1nc(-c2cccs2)c(C(=O)C(F)(F)F)s1)c1ccco1 | 30* | -6 | 2 | 7 | 6 | 1 | 34* | 32*
Cc1c(Br)c(=O)oc2c(C)c(O)ccc12 | 21* | 5 | 1 | -4 | 0 | -3 | 1 | 0
O=C(C1=C(O)C(=O)N(CCN2CCOCC2)C1c1cccc(F)c1)c1cc2ccccc2o1 (stereo unspecified) | 33* | -13 | -1 | 1 | -6 | -6 | 20* | 25*
Cc1cc(N2C(=O)C(O)=C(C(=O)c3cc4ccccc4o3)C2c2cccc(Br)c2)no1 (stereo unspecified) | 38* | 31 | 9 | -6 | -3 | 4 | 48* | 46*
O=C1C=C(O)C(n2cncn2)C(c2ccc3c(c2)OCO3)C1 (stereo unspecified) | 24* | -15 | 1 | -18 | 8 | -2 | -8 | -2
O=C(NCc1ccccc1)C(C1CC1)n1c(CSCCOc2ccccc2)nc2ccccc21 (stereo unspecified) | x | x | x | x | x | -1 | x | x
COc1ccc(CCNC(=O)c2nnn(-c3ccccc3OC)c2N)cc1OC | -2 | -5 | 1 | -3 | 2 | 1 | x | x
COc1ccc(C(=O)c2cc([N+](=O)[O-])ccc2N2CCOCC2)cc1 | 3 | 26 | -2 | -3 | u | 10 | x | x
CCCCN1C(=O)NC2NC(=O)NC21 (stereo unspecified) | 37* | -27 | 1 | -1 | 9 | 4 | 15 | -10
O=c1oc2cc(O)c(Cl)cc2c2ccccc12 | 52* | -11 | 2 | 16 | 0 | -2 | 46* | 48*
O=C1C(=O)N(Cc2cccnc2)C(c2cccc(F)c2)/C1=C(/O)c1ccc2c(c1)OCO2 (stereo unspecified) | 24* | -7 | -3 | 12 | 2 | 1 | 26* | 28*
CCOC(=O)C1CCCN(C(=O)c2[nH]c(C(F)(F)F)nc2-c2ccccc2)C1 (stereo unspecified) | x | 5 | x | x | x | 6 | x | x
O=C(c1cc2ccccc2oc1=O)N(Cc1cccs1)Cc1cccs1 | 2 | -6 | 0 | -3 | -9 | -4 | x | x
O=C1Nc2ccccc2-n2nnnc2C1N1CCN(C(=O)C2CCCO2)CC1 (stereo unspecified) | x | x | x | x | x | 2 | x | x
Cc1cc(N2C(=O)C(O)=C(C(=O)c3cc4ccccc4o3)C2c2ccc(OC(C)C)cc2)no1 (stereo unspecified) | 11 | -55 | 10 | -4 | 4 | 6 | x | x
N#CC(C#N)=C1NC(N)=C(C#N)C(c2ccccc2)=C1C#N | 48* | -42 | 8 | 22 | 10 | -4 | 45* | 40*
CN(C)CCN1C(=O)C(=O)/C(=C(/O)c2ccc(S(=O)(=O)N3CCOCC3)cc2)C1c1ccc(F)cc1 (stereo unspecified) | 3 | -5 | -1 | -7 | 3 | -2 | x | x
Cc1c(C(=O)NCc2cccc([N+](=O)[O-])c2)sc(=O)n1Cc1ccccc1F | x | 19 | x | x | 1 | 6 | x | x
c1ccc(-c2nnc3nc(N4CCCCC4)nc(N4CCCCC4)n23)cc1 | x | -4 | -3 | x | 4 | 0 | x | x
SMILES | NR2E3 ag-1 | NR2E3 ag-2 | DAGLB inhibitor | core dimer inh | Vif inh | MT1-MMP act inh | NR2E3 agonist cf | PPARg-NCOR2 ctr
Cc1cc(C)c(Cn2c(=O)n(CCCC(=O)NCc3ccco3)c(=O)c3sccc32)c(C)c1 | 27* | 8 | 5 | 10 | 50 | 1 | 4 | -5
N#CC(=Cc1ccc(O)cc1)C(N)=C(C#N)C#N | 23* | -8 | 8 | 1 | -5 | -3 | -4 | 6
Cc1ccc(C)c(OCCC(=O)OCC(=O)Nc2cc(S(=O)(=O)N3CCCCC3)ccc2C)c1 | x | 3 | -4 | x | 26 | 7 | x | x
CCCN(CC(=O)Nc1ccccc1C)C(=O)C1CC(=O)N(Cc2ccccc2)C1 (stereo unspecified) | 7 | -13 | -2 | 0 | -2 | -1 | x | x
COc1ccc(Nc2c3ccccc3nc3ccccc23)cc1 | -4 | -9 | 5 | 1 | -2 | 5 | x | x
CC(=O)NC(CSc1cc(C)nc2ccc(Br)cc12)C(=O)O (stereo unspecified) | 25* | -22 | 2 | 15 | 11 | -1 | 11 | 67*
Cc1ccc(C(=O)C2=C(O)C(=O)N(Cc3ccco3)C2c2cccc(Br)c2)o1 (stereo unspecified) | 31* | -32 | 10 | 21 | -5 | -3 | 16 | 12
N#CC1=C2SCN(Cc3ccccc3)CN2C(=O)CC1c1cccs1 (stereo unspecified) | 22* | -47 | -4 | 15 | 0 | 3 | 0 | -2
Cc1c(Cl)c(-c2n[nH]c(=S)n2-c2ccc(F)cc2)nn1C | 21* | -10 | 4 | -3 | 5 | -6 | 15 | 17
